The results in this text go back to ChEMBL document CHEMBL4004831, “Naphthalene diimide-polyamine hybrids as antiproliferative agents: Focus on the architecture of the polyamine chains” (Eur J Med Chem, 2017).

One assay is filed under the species Homo sapiens. Put plainly: Stabilization of 5'Dabcyl/3'FAM labeled human telomeric sequence G-quadruplex DNA assessed as increase in melting temperature at 2.5 uM pretreated for 5 mins at 30 degreeC followed by 5 mins incubation at 95 degreeC by fluorescence assay. The gist of the method: (§1)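 FRET melting in LiP buffer (10 mM LiOH, 50 mM KCl, pH 7.0 with H3PO4), ex 488 nm, em 520 nm. Samples were held 5 min at 30 °C, heated at 1 °C/min to 95 °C, held 5 min, then re-annealed. Tm came from first derivatives; ΔTm = shift with ligand at 2.5; at least three runs.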

Assay [1] can be described thus: Stabilization of 5'Dabcyl/3'FAM labeled duplex DNA (unknown origin) assessed as increase in melting temperature at 2.5 uM pretreated for 5 mins at 30 degreeC followed by 5 mins incubation at 95 degreeC by fluorescence assay. In outline:
as §1

The target in assay [2] is DNA topoisomerase 2-alpha (Homo sapiens, UniProt P11388). Put plainly: Inhibition of human topoisomerase-2alpha-mediated relaxation of supercoiled pBR322 DNA after 1 hr by ethidium bromide staining based agarose gel electrophoresis. In outline:
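Supercoiled pBR322 was incubated with compound (0.5–100) and 1 U human topoisomerase IIα in enzyme buffer for 1 h at 37 °C. Reactions were stopped with Tris/EDTA/NaCl loading buffer (pH 8.0) and run on 1% agarose in TAE with 0.1% SDS (4.9 V/cm, 90 min), then stained with ethidium bromide. IC50 is the concentration reducing relaxation activity by 50%.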

A further assay relates to Thermus aquaticus. Put plainly: Inhibition of Thermus aquaticus DNA polymerase-mediated amplification of fragment of pBR322 by PCR. In outline:
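PCR amplification of a pBR322 fragment by Taq polymerase with increasing compound (0.25–40) for 25 cycles: 94 °C, 58 °C and 72 °C, 30 s each. Products were run on 2% agarose in 0.5X TBE (4.2 V/cm, 1.5 h) and stained with ethidium bromide. IC50 is the concentration halving activity; MIC is the lowest concentration that suppresses activity.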

Molecules are shown by their SMILES. Values after ≈ are worked out from the molar mass of the structure shown.

Chain of DNA topoisomerase 2-alpha (P11388 whole entry): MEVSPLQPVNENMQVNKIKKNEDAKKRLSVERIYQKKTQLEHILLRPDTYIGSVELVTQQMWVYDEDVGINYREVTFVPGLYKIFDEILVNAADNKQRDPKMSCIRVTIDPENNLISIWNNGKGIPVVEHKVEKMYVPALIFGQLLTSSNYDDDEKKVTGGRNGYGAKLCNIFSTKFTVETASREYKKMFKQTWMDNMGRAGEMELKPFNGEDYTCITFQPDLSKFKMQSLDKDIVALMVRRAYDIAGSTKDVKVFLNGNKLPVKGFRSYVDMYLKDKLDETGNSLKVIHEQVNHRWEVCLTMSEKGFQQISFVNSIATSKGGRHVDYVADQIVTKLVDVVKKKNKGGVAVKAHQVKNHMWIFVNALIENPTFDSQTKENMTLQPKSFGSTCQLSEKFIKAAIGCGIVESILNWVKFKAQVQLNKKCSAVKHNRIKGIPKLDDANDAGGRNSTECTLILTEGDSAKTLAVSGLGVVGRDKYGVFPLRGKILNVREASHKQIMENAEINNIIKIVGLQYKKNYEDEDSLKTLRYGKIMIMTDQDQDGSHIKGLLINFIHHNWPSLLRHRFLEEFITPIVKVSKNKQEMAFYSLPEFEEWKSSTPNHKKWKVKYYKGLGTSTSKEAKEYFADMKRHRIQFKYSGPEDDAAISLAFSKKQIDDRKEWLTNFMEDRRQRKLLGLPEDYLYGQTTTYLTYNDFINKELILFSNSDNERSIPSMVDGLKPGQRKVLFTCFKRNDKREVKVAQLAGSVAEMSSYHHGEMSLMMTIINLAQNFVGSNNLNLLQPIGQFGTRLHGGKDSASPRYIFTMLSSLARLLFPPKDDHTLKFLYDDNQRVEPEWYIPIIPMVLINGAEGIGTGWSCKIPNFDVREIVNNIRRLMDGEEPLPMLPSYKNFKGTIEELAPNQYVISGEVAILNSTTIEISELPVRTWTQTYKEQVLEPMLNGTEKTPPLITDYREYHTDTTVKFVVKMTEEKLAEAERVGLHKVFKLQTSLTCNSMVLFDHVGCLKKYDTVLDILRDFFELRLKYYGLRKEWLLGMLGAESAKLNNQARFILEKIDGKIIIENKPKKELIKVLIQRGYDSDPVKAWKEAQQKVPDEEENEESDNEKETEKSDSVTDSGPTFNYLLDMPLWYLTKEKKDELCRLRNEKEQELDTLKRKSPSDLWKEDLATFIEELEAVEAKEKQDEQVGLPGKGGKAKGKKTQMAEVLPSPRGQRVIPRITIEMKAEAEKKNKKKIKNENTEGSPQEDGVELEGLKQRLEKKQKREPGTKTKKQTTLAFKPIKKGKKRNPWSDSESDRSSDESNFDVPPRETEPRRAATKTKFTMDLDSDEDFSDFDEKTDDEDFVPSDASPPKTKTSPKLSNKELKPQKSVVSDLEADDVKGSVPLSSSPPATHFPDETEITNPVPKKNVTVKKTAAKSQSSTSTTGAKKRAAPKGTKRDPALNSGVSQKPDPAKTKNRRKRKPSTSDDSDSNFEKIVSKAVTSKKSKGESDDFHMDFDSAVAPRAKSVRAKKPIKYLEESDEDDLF

Consider `COc1ccc(CNCCCN2C(=O)c3ccc4c5c(ccc(c35)C2=O)C(=O)N(CCCNCCCCNCCCN)C4=O)c(OC)c1OC`, for which the ΔTm is 13.1 °C in the assay listed under Homo sapiens and 12.6 °C in assay [1].

Consider `COc1ccccc1CNCCCN1C(=O)c2ccc3c4c(ccc(c24)C1=O)C(=O)N(CCCNCc1ccccc1OC)C3=O`, for which the results for the shift in melting temperature (ΔTm) (in the assay listed under Homo sapiens; in assay [1]) were 20.5 °C and 8.4 °C, respectively. The same compound had an IC50 in assay [2] of 6 µM. In addition, the MIC in the assay on Thermus aquaticus was found to be 10 µM (≈ 6.21 µg/mL).

As for `COc1ccccc1CNCCCN1C(=O)c2ccc3c4c(ccc(c24)C1=O)C(=O)N(CCCNCCCNCCCN)C3=O`, the values for the ΔTm (in the assay filed under Homo sapiens; in assay [1]) were 16.3 °C and 12.2 °C, respectively.

What is called ΔTm is the change in melting temperature against a reference sample. As a reminder, the IC50 is the concentration at which inhibition is half-maximal. High values mean a need for much substance, low ones inhibition by little substance.
